Assay outcomes (PubChem BioAssay)
Hits are enriched below; roughly 3.1% of the tested compounds scored in any of these assays.
TAG inh = inhibitors of triacylglycerol accumulation, primary screen, cell-based, uHTS, fluorescence, H9c2 | H9c2 cells, Nile Red lipid (TAG) fluorescence; cells loaded with 200 µM oleic acid | inhibition, % at 12.5 µM | hit rate 0.66% among 230,000 | AID 651582, 2012;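 active = pattern-corrected inhibition of lipid staining of at least 50% with the nuclear-stain viability signal not falling by more than 50%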;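 note: 0% = DMSO wells and 100% = triacsin C control wells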
Beta cell apopt = inhibitors of cytokine-induced beta cell apoptosis, primary screen, luminescence. INS-1E cytokine-induced death, ATP luminescence, 48 h; percent of positive-control rescue, neutral wells zero. AID 435005, 2010. protection from apoptosis, % (concentration not given with the values). hit rate 0.8% among 300,000;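 active = Every replicate reaches about 75%, or at least half do and their mean reaches it too, limit read from the data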;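 note: 0% = cytokine-treated negative control wells and 100% = positive control rescue; higher means more ATP so stronger rescue from cytokine killing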
T cruzi inh = inhibitors of intracellular T. cruzi growth, primary screen, luminescence, NIH3T3 host cells; T. cruzi beta-gal in NIH3T3, 90 h; inhibition, % (no concentration beside the values); hit rate 1.4% among 300,000; AID 1885, 2009;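 active = mean inhibition across valid replicates above about 55%, limit read from the data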;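 note: signal also drops with host cell toxicity which is not excluded here; 0% = plate median of DMSO wells and 100% = zero luminescence signal; higher percent means less beta-gal luminescence so fewer parasites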
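Assay system: NIH/3T3 fibroblasts plus reporter T. cruzi. Amount: NIH/3T3 cells, 5,000 per well. Buffer or medium: DMEM, 2% fetal bovine serum. Doses: compound pinned at 50 nL/well, DMSO. Schedule: ≥90 h infection period, 3 h prior cell attachment. Signal: luminescent β-galactosidase signal after 60 min lysis. Read-out: parasite load inhibition, %.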
CSC inhib = cancer stem cell viability inhibitors, primary screen, luminescence. cancer stem cell-like cells viability. inhibition, % at 7.5 µM. hit rate 1.1% among 300,000. AID 2717, 2010; in the data active = inhibition above about 75%; tested in HMLE shEcad cells
Calb FLC = C. albicans growth inhibition with fluconazole, primary screen, CaCi-2 strain, Alamar Blue fluorescence. C. albicans CaCi-2 + fluconazole, 48 h. growth inhibition, % (concentration not given with the values). hit rate 0.57% among 300,000. AID 1979, 2009;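 active = growth inhibition above about 58% in most replicates, limit read from the data, passing the limit was not always enough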;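 note: all wells also contain fluconazole at 8 µg/ml as a sub-toxic cotreatment; 0% = median of DMSO wells and 100% = median of geldanamycin control wells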
Bfl-1 A1 inh = caspase 3/7 activation in MEF A1-2A-BIM cells, primary screen, A1 inhibitor project, cell-based, luminescence, HTS | hit rate 0.066% among 330,000 | AID 2462, 2010 | Caspase-Glo 3/7 luminescence, 3 h; percent of clofoctol response, vehicle zero | caspase activation, % (test concentration not listed);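 active = over half of replicate activation scores above 10%, or exactly half above 10 with the replicate mean above 10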
TAG conf = triacylglycerol accumulation inhibitors, retest, confirmation, cell-based, single concentration, Nile Red fluorescence, H9c2. shares compounds with TAG inh. H9c2 lipid accumulation; cells loaded with 200 µM oleic acid. inhibition, % at 12.5 µM. hit rate 71% among 990;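 active = mean inhibition across replicates of 40% or more; inactive = mean inhibition below 40%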;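 note: plate controls were DMSO only wells for no effect and Triacsin C treated wells for full effect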
* = called active by the depositor; ? = inconclusive; nt = no result given.

SMILES | TAG inh | Beta cell apopt | T cruzi inh | CSC inhib | Calb FLC | Bfl-1 A1 inh | TAG conf
CS(=O)(=O)N(CC(O)CON=C1c2ccccc2-c2ccccc21)c1ccc(F)cc1 (stereo not given) | nt | nt | 19 | nt | -5 | 1 | nt
Cc1ccc(OCC(O)Cn2c3ccccc3c3ccccc32)cc1 (stereo not given) | nt | 38 | 16 | ? | 1 | 1 | nt
NS(=O)(=O)c1ccc(N/C=C\C(=O)c2ccc(F)cc2)cc1 | -2 | -6 | -6 | -2 | -29 | -5 | nt
CS(=O)(=O)c1ccc(Cl)c(NC(=O)CSc2nnc3n2CCCCC3)c1 | 20 | nt | nt | nt | nt | nt | nt
COc1ccc(-c2cc(CNc3nc(NC(C)C)nc4cc(-c5ccccc5)sc34)on2)cc1 | 96* | nt | nt | nt | nt | nt | 79*
CN1/C(=C/c2cc[n+](C)c3ccccc23)C=Cc2ccccc21 | -15 | nt | nt | nt | nt | nt | nt
COc1ccc(C2c3cc4c(cc3OC(N3CCOCC3)C2C)OCO4)c(OC)c1 (stereo not given) | 55* | nt | nt | nt | nt | nt | 75*
CCC(=O)c1ccc(OCC(=O)OCC(=O)NCC2CCCCC2)cc1 | 0 | nt | -7 | -5 | 6 | 1 | nt
Brc1ccc(C2=Nn3c(nnc3-c3n[nH]c4c3CCC4)SC2)cc1 | 81* | 9 | 7 | 69 | 20 | 0 | 85*
c1ccc(-c2ccccc2OCCCN2CCCC2)cc1 | nt | -1 | 10 | -1 | 0 | 0 | nt
CCOC(=O)Cn1nc(Cc2ccccc2)c2ccccc2c1=O | 24 | -3 | -7 | 13 | 1 | 1 | nt
O=C(N/N=C/c1ccc(-c2ccccc2[N+](=O)[O-])o1)c1cncc(Br)c1 | nt | -3 | -7 | 1 | -13 | 0 | nt
O=C(Nc1ccc(-c2csc(Nc3ccc(Cl)cc3)n2)cc1)c1cc([N+](=O)[O-])cc(C(F)(F)F)c1 | 51* | -2 | 23 | 149* | -3 | 0 | 57*
COc1ccc(CNC(=O)Nc2nc(C(N)Cc3ccc(C(F)(F)F)cc3)cs2)cc1 (stereo not given) | 61* | nt | nt | nt | nt | nt | 35
COc1ccc(NC(=O)C(=O)NCC2CCCN2S(=O)(=O)c2cccs2)cc1 (stereo not given) | 41 | nt | 7 | 54 | 17 | 0 | nt
Cc1cccc(-c2ccc3[nH]c4c(c3c2)CCN2C[C@@H]([C@H](C)OC(=O)Nc3ccccc3C)[C@@H](N(C)C(=O)Nc3ccccc3C)C[C@@H]42)c1 | 54* | nt | nt | nt | nt | nt | 66*
COc1ccc(C2=C(C=Nc3c(C)n(C)n(-c4ccccc4)c3=O)C(c3ccccc3C)c3ccccc3O2)cc1OC (stereo not given) | 61* | 22 | 54 | -1 | -3 | 1 | 32
COc1ccc(Cl)cc1NC(=O)CSc1nnc(COc2ccccc2)n1C | nt | -6 | 9 | 3 | 14 | 1 | nt
O=[N+]([O-])c1cccc(S(=O)(=O)N2CN(c3ccc(Br)cc3)c3nc4ccccc4nc32)c1 | 62* | 3 | nt | 10 | nt | 0 | 49*
CSc1nc(NCCN(C)C)c2sc3nc(-c4ccco4)c4c(c3c2n1)CCC4 | 51* | nt | nt | nt | nt | nt | 37
COCCN1Cc2cccc(C(=O)Nc3cccc(-c4nc5ccccc5[nH]4)c3)c2C1=O | 80* | 39 | 35 | 55 | 12 | -1 | 89*
CCS(=O)(=O)N1CCN(c2ccc(C(=O)N3CCOCC3)cc2[N+](=O)[O-])CC1 | -19 | -14 | -3 | -6 | 8 | 0 | nt
C=CCC[C@@H](Cc1ccc(F)cc1)C(=O)OC[C@@H](Cc1c[nH]c2ccccc12)NC(=O)[C@H](CC=C)CC(=O)N(CCO)Cc1ccccc1 | 57* | -5 | nt | nt | nt | 2 | 71*
COC(=O)c1c(NC(NC(=O)C(C)(C)C)C(Cl)(Cl)Cl)sc2c1CCC2 (stereo not given) | 59* | 11 | 39 | 43 | -8 | 0 | 65*
Cc1cc(C)c2nc(NC(=O)c3ccc([N+](=O)[O-])o3)sc2c1 | 64* | nt | 36 | -11 | 1 | 0 | 70*
